Measurements published in ChEMBL document CHEMBL4145530, “Design, synthesis and pharmacological evaluation of N-benzyl-piperidinyl-aryl-acylhydrazone derivatives as donepezil hybrids: Discovery of novel multi-target anti-alzheimer prototype drug candidates” (Eur J Med Chem, 2018).

Key:
Mus musculus [1] = experiment: Inhibition of serum COX1 level in Swiss mouse model of carragenan-induced paw edema at 100 mM/kg, po pretreated for 1 hr followed by carrageenan treatment measured after 3 hrs by ELISA; assay type: functional
Outline: (§1)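 Swiss mice (n=8) received compound (100 mM/kg) or vehicle orally 1 h before intraplantar carrageenan; indomethacin was the positive control. Three hours later, blood was drawn from the heart under chloral hydrate anaesthesia and serum was collected. COX-1 and COX-2 protein was measured by sandwich ELISA read at 450 nm and expressed as percent COX level.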

Mus musculus [2] = experiment: Antinociceptive activity in carrageenan-induced Swiss mouse model of mechanical hyperalgesia assessed as mechanical hyperalgesic index pretreated orally for 1 hr followed by carrageenan challenge by Von Frey filament assay; assay type: functional
Outline: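 Swiss mice were placed in wire-screen acrylic boxes 60 min before testing. Vehicle, compound or indomethacin was given orally 1 h before intraplantar carrageenan. Mechanical threshold was found by the von Frey up-and-down method, with at least 6 trials at 10 s intervals, raising filament mass until paw withdrawal. Results are given as threshold in grams; n=8.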

Mus musculus [3] = experiment: Anti-inflammatory activity in Swiss mouse assessed as reduction in carrageenan-induced paw edema by measuring paw volume […] po pretreated for 1 hr followed by carrageenan injection and measured after 1 to 5 hrs by plethysmometric method (reference value: 67.73 +/- 4.2 uL); assay type: functional
Outline: (§2)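 Male Swiss mice (22–28 g) were fasted overnight and dosed orally with vehicle (2% DMSO in sterile saline), compound or indomethacin 1 h before intraplantar carrageenan. Groups (n=10) were matched on basal paw volume. Right hind paw volume was read by plethysmometer at 1, 3 and 5 h and expressed as change from basal.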

Mus musculus [4] = experiment: Antinociceptive activity in formalin-induced Swiss mouse model of hyperalgesia assessed as time spent licking the injected paw in early phase at 100 mM/kg, po pretreated for 1 hr followed by formalin injection and measured up to 5 mins (reference value: 74 +/- 7.7 secs); assay type: functional
Mus musculus [5] = experiment: Inhibition of serum COX2 level in Swiss mouse model of carragenan-induced paw edema at 100 mM/kg, po pretreated for 1 hr followed by carrageenan treatment measured after 3 hrs by ELISA; assay type: functional; outline: as §1
Mus musculus [6] = experiment: Anti-inflammatory activity in po dosed Swiss mouse assessed as reduction in carrageenan-induced paw edema pretreated for 1 hr followed by carrageenan injection and measured after 1 to 5 hrs by plethysmometric method; assay type: functional; conditions: read-out: ID50 (the source's name); outline: as §2
Mus musculus [7] = experiment: Antinociceptive activity in formalin-induced Swiss mouse model of hyperalgesia assessed as time spent licking the injected paw in last phase at […], po pretreated for 1 hr followed by formalin injection and measured at 20 to 30 mins (reference value: 135.8 +/- 10.7 secs); assay type: functional
[8] = molecular target: Acetylcholinesterase (Electrophorus electricus) (UniProt O42275); experiment: (§3) Inhibition of electric eel AChE using acetylthiocholine iodide as substrate preincubated for 10 mins followed by substrate addition by Ellman's method
Acetylcholinesterase [9] = molecular target: T1, Acetylcholinesterase (Electrophorus electricus, UniProt O42275); experiment: as §3
[10] = molecular target: Acetylcholinesterase (Electrophorus electricus) (UniProt O42275); experiment: Inhibition of electric eel AChE at 100 uM using acetylthiocholine iodide as substrate preincubated for 10 mins followed by substrate addition by Ellman's method relative to control
[11] = Cytotoxicity against human HepG2 cells assessed as cell viability at 20 to 40 uM after 6 hrs by trypan blue exclusion assay relative to control; assay type: cell-based; conditions: read-out: Activity
[12] = Selectivity ratio of IC50 for equine serum BuChE to IC50 for electric eel AChE
Outline: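 Ellman kinetic assay with Electrophorus electricus AChE (acetylthiocholine) and equine serum BuChE (butyrylthiocholine iodide), […]. Enzyme was preincubated 10 min with DTNB and compound in 0.1 M sodium phosphate, pH 7.4 (final DMSO <0.2%), before substrate was added. A412 was read every 12 s for 5 min at rt to give maximum velocity. IC50 is the geometric mean of 2–3 curves, each 6 concentrations in triplicate. Selectivity is IC50 BuChE/IC50 AChE.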

Acetylcholinesterase [13] = molecular target: T1, Acetylcholinesterase; experiment: Non-competitive inhibition of electric eel AChE using acetylthiocholine iodide as substrate preincubated for 10 mins followed by substrate addition by Ellman's method
Outline: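 Substrate-competition kinetics with E. electricus AChE by Ellman's method: 10 min enzyme–DTNB–compound preincubation in 0.1 M phosphate, pH 7.4, then acetylthiocholine; A412 was read every 12 s for 5 min at rt. Three independent data sets, each in triplicate, were averaged and fitted to a simple noncompetitive model. That model was compared with mixed linear inhibition by AICc probability ratio.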

[14] = molecular target: Cholinesterase (Equus caballus) (UniProt P81908); experiment: (§4) Inhibition of […] preincubated for 10 mins followed by substrate addition by Ellman's method
Cholinesterase = Cholinesterase (Equus caballus, UniProt P81908); experiment: as §4
Mus musculus [15] = experiment: Antinociceptive activity in formalin-induced Swiss mouse model of hyperalgesia assessed as time spent licking the injected paw in last phase at 39 mM/kg, po pretreated for 1 hr followed by formalin injection and measured at 20 to 30 mins (reference value: 135.8 +/- 10.7 secs); assay type: functional
Mus musculus [16] = experiment: Antinociceptive activity in formalin-induced Swiss mouse model of hyperalgesia assessed as time spent licking the injected paw in early phase at 39 mM/kg, po pretreated for 1 hr followed by formalin injection and measured up to 5 mins (reference value: 74 +/- 7.7 secs); assay type: functional
[17] = molecular target: T2, Prostaglandin G/H synthase 1 (Ovis aries) (UniProt P05979); experiment: Inhibition of ovine COX1 at 10 uM using arachidonic acid as substrate preincubated for 120 mins followed by substrate addition measured for 5 secs by chemiluminescence assay relative to control
T2 sequence (whole entry): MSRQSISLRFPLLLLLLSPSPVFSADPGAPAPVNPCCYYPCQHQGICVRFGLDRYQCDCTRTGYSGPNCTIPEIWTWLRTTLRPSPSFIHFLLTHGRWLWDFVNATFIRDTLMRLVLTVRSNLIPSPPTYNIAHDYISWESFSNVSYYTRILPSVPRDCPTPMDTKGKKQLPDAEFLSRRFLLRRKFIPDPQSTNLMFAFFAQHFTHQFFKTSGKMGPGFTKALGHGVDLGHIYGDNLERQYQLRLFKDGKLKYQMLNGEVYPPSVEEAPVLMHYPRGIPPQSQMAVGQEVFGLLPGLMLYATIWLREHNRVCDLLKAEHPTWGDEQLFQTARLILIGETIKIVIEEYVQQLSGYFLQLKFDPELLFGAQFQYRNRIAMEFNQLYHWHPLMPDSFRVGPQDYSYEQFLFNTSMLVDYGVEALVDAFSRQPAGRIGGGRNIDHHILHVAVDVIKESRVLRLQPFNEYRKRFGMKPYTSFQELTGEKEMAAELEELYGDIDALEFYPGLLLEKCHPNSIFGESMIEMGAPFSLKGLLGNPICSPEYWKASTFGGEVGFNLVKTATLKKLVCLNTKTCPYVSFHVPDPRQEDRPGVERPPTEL
Outline: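 COX-1 or COX-2 with heme was preincubated 120 min with compound (10 µM) in assay buffer. Arachidonic acid and a chemiluminescent substrate were then added at room temperature and peroxidative activity was read for 5 s; ibuprofen was the reference. Selectivity index was taken as the ratio of maximum COX-2 inhibition to COX-1 inhibition. Two independent experiments.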

Sequence of Cholinesterase (Equus caballus) (P81908 whole entry): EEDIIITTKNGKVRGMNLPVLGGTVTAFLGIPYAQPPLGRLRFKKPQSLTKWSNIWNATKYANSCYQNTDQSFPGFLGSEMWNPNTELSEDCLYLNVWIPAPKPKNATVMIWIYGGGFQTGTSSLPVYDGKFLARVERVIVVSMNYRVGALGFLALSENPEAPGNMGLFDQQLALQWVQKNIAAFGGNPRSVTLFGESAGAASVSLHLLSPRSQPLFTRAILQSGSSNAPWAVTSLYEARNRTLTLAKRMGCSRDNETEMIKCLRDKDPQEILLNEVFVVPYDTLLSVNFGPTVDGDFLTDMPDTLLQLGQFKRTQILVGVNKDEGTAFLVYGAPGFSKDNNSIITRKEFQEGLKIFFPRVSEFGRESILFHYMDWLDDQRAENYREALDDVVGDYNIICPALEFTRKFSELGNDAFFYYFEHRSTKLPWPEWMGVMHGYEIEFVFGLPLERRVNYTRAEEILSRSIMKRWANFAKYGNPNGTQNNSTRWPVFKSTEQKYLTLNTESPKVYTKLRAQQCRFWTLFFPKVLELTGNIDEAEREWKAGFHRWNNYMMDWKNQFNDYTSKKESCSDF
Sequence of Cholinesterase (P81908 whole entry): as above
Sequence of Acetylcholinesterase (Electrophorus electricus) (O42275 24-633 limits assumed): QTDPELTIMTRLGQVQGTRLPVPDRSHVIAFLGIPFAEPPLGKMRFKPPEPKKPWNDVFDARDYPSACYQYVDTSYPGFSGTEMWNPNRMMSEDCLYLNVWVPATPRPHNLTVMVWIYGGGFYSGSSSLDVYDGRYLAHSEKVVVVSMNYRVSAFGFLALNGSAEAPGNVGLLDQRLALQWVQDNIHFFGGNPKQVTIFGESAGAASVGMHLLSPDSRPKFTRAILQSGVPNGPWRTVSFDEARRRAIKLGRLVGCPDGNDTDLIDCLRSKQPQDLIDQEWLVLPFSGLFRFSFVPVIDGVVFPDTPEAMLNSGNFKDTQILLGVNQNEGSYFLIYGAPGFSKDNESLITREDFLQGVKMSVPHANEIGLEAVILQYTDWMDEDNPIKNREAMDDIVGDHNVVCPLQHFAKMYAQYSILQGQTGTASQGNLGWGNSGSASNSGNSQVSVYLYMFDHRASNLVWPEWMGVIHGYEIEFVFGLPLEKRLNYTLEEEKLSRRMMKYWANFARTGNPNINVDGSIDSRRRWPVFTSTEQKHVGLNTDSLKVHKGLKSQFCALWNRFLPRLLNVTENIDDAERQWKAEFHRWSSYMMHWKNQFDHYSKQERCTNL
T1 sequence (O42275 whole entry): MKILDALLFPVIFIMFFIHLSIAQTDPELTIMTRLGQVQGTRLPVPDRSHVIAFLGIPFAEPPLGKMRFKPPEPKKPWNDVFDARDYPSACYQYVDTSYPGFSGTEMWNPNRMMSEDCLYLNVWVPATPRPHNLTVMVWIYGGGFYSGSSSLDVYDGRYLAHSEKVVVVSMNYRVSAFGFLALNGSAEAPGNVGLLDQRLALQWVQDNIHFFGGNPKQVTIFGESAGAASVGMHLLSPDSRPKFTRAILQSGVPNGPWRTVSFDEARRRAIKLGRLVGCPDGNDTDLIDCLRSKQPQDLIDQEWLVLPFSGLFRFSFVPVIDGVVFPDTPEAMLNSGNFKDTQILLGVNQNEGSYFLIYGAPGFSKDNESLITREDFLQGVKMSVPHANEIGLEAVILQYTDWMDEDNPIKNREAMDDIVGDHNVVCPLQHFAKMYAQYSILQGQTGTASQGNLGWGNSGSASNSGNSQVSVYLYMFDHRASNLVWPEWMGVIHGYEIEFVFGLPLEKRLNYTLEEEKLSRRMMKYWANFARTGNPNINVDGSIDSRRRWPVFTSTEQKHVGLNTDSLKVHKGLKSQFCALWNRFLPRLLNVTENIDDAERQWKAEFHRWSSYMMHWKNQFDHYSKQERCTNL

COc1ccc2c(c1)c(CC(=O)O)c(C)n2C(=O)c1ccc(Cl)cc1 [INDOMETHACIN]
inhibition (INH) (Mus musculus [1]): 52%
Activity_index (Mus musculus [2]): 158.1
Activity (Mus musculus [3]): 14.29 µL
Time (Mus musculus [4]): 65.43 s
inhibition (INH) (Mus musculus [5]): 40%
ED50 (Mus musculus [6]): 2.12 µmol/kg
Time (Mus musculus [7]): 22.75 s

O=C(N/N=C/c1ccc(Br)cc1)c1ccc(CN2CCCC(O)C2)cc1 (stereo not drawn)
inhibition [8]: Dose-dependent effect
IC50 (Acetylcholinesterase [9]): 11.9 µM
inhibition [10]: > 60%
Activity_index (Mus musculus [2]): 235.8

CC(=O)OC1CCCN(Cc2ccc(C(=O)N/N=C/c3ccc(N)cc3)cc2)C1 (stereo not drawn)
IC50 (Acetylcholinesterase [9]): ≥ 100 µM
Activity_index (Mus musculus [2]): 146.1
Activity (Mus musculus [3]): 11.43 µL
Time (Mus musculus [4]): 47.75 s
ED50 (Mus musculus [6]): 4.2 µmol/kg
Time (Mus musculus [7]): 69.75 s

COc1cc2c(cc1OC)C(=O)C(CC1CCN(Cc3ccccc3)CC1)C2 (stereo not drawn) [DONEPEZIL]
viability at 6 h, 40 µM [11]: > 90%

O=C(N/N=C/c1ccc(N2CCCC2)cc1)c1ccc(CN2CCCC(O)C2)cc1 (stereo not drawn)
inhibition [8]: Dose-dependent effect
IC50 (Acetylcholinesterase [9]): 14.7 µM
inhibition [10]: > 60%
Activity_index (Mus musculus [2]): 206.4

CSc1ccc(/C=N/NC(=O)c2ccc(CN3CCCC(O)C3)cc2)cc1 (stereo not drawn)
inhibition [8]: Dose-dependent effect
IC50 (Acetylcholinesterase [9]): 10.4 µM
Ratio IC50 [12]: 5.7
Ki (Acetylcholinesterase [13]): 8.42 µM
inhibition [10]: > 60%
Activity_index (Mus musculus [2]): 260.3
inhibition [14]: Dose-dependent effect
IC50 (Cholinesterase): 59.3 µM

CC(=O)OC1CCCN(Cc2ccc(C(=O)N/N=C/c3ccc(Br)cc3)cc2)C1 (stereo not drawn)
IC50 (Acetylcholinesterase [9]): ≥ 100 µM
Activity_index (Mus musculus [2]): 206.9

COc1ccc(/C=N/NC(=O)c2ccc(CN3CCCC(O)C3)cc2)cc1 (stereo not drawn)
inhibition [8]: Dose-dependent effect
IC50 (Acetylcholinesterase [9]): 13.2 µM
Ratio IC50 [12]: 7
Ki (Acetylcholinesterase [13]): 11.5 µM
inhibition [10]: > 60%
Activity_index (Mus musculus [2]): 161.1
Activity (Mus musculus [3]): 25.71 µL
Time (Mus musculus [4]): 13.29 s
ED50 (Mus musculus [6]): 68.3 µmol/kg
inhibition [14]: Dose-dependent effect
IC50 (Cholinesterase): 91.9 µM
Time (Mus musculus [7]): 15.86 s

CC(=O)Oc1ccc(/C=N/NC(=O)c2ccc(CN3CCCC(OC(C)=O)C3)cc2)cc1 (stereo not drawn)
IC50 (Acetylcholinesterase [9]): ≥ 100 µM
Activity_index (Mus musculus [2]): 353.1

O=C(N/N=C/c1ccc(-n2ccnc2)cc1)c1ccc(CN2CCCC(O)C2)cc1 (stereo not drawn)
inhibition [8]: Dose-dependent effect
IC50 (Acetylcholinesterase [9]): 21.7 µM
Ratio IC50 [12]: 1.8
Ki (Acetylcholinesterase [13]): 21.1 µM
inhibition [10]: > 60%
inhibition [14]: Dose-dependent effect
IC50 (Cholinesterase): 39.6 µM

O=C(N/N=C/c1ccc(N2CCOCC2)cc1)c1ccc(CN2CCCC(O)C2)cc1 (stereo not drawn)
IC50 (Acetylcholinesterase [9]): ≥ 100 µM
Activity_index (Mus musculus [2]): 83.96
Activity (Mus musculus [3]): 21.43 µL
Time (Mus musculus [4]): 62.75 s
ED50 (Mus musculus [6]): 2.67 µmol/kg
Time (Mus musculus [7]): 69.67 s

CN1CC[C@]23c4c5ccc(O)c4O[C@H]2[C@@H](O)C=C[C@H]3[C@H]1C5 [MORPHINE]
Time (Mus musculus [15]): 3.375 s
Time (Mus musculus [16]): 7.5 s

O=C(N/N=C/c1ccc([N+](=O)[O-])cc1)c1ccc(CN2CCCC(O)C2)cc1 (stereo not drawn)
inhibition [8]: Dose-dependent effect
IC50 (Acetylcholinesterase [9]): 2.71 µM
Ratio IC50 [12]: 12.5
Ki (Acetylcholinesterase [13]): 2.45 µM
inhibition [10]: > 60%
Activity_index (Mus musculus [2]): 320.1
inhibition [14]: Dose-dependent effect
IC50 (Cholinesterase): 33.9 µM

COc1cccc2c1C(=O)c1c(O)c3c(c(O)c1C2=O)C[C@@](O)(C(=O)CO)C[C@@H]3O[C@H]1C[C@H](N)[C@H](O)[C@H](C)O1 [DOXORUBICIN]
viability at 6 h, 40 µM [11]: > 90%

Nc1ccc(/C=N/NC(=O)c2ccc(CN3CCCC(O)C3)cc2)cc1 (stereo not drawn)
inhibition [8]: Dose-dependent effect
IC50 (Acetylcholinesterase [9]): 21.5 µM
inhibition [10]: > 60%
Activity_index (Mus musculus [2]): 244.4

O=C(N/N=C/c1ccccc1)c1ccc(CN2CCCC(O)C2)cc1 (stereo not drawn)
inhibition [8]: Dose-dependent effect
IC50 (Acetylcholinesterase [9]): 30 µM
inhibition [10]: > 60%

CC(C)Cc1ccc(C(C)C(=O)O)cc1 (stereo not drawn)
inhibition [17]: 88%

O=C(N/N=C/c1ccc(N2CCCCC2)cc1)c1ccc(CN2CCCC(O)C2)cc1 (stereo not drawn)
inhibition [8]: Dose-dependent effect
IC50 (Acetylcholinesterase [9]): 10.9 µM
Ratio IC50 [12]: 5.3
Ki (Acetylcholinesterase [13]): 9.7 µM
inhibition [10]: > 60%
Activity_index (Mus musculus [2]): 64.56
Time (Mus musculus [4]): 19.63 s
inhibition [14]: Dose-dependent effect
IC50 (Cholinesterase): 58.1 µM
Time (Mus musculus [7]): 110 s
